Data set [1] can be described thus: Antiproliferative activity against human A375M cells harboring BRAF V600E mutant after 24 hrs by MTT assay. The format is functional, cell-based. The method, boiled down:
(§1)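 MTT viability in melanoma lines grown in DMEM with 10% FBS and pen/strep at 37 °C, 5% CO2. 3000 cells/well, settled overnight, then exposed to compound (0 to 50 µM) in triplicate for 24, 48 or 72 h. MTT (5.0 mg/mL solution) added 3 h before termination. IC50 from non-linear regression (variable slope), mean ± SD.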
A general note: Formazan colour is commonly taken as a measure of viable cells.

The subject of data set [2] is UACC-903. Nature of the data set: Antiproliferative activity against human UACC-903 cells harboring BRAF V600E mutant after 72 hrs by MTT assay. It is filed as functional, cell-based. Particulars: UACC-903, 72 h. The method, boiled down: as §1
Data set [3] in a line: Antiproliferative activity against human A375M cells harboring BRAF V600E mutant after 48 hrs by MTT assay. The format is functional, cell-based. In a few lines: as §1
Data set [4] in a line: Antiproliferative activity against human A375M cells harboring BRAF V600E mutant after 72 hrs by MTT assay. It is filed as functional, cell-based. The method, boiled down:
as §1

Data set [5] relates to UACC-903. The experiment in a line: Antiproliferative activity against human UACC-903 cells harboring BRAF V600E mutant after 48 hrs by MTT assay. Particulars: UACC-903, 48 h. It is filed as functional, cell-based. In a few lines: as §1
Data set [6] has as its system CHL-1. The experiment in a line: Antiproliferative activity against human CHL-1 cells harboring wild type BRAF after 48 hrs by MTT assay. The format is functional, cell-based. Conditions: CHL-1, 48 h. In a few lines:
as §1

The subject of data set [7] is UACC-903. The experiment in a line: Antiproliferative activity against human UACC-903 cells harboring BRAF V600E mutant after 24 hrs by MTT assay. The format is functional, cell-based. Particulars: UACC-903, 24 h. In a few lines:
as §1

The nature of data set [8]: Antiproliferative activity against human 1205 Lu cells harboring BRAF V600E mutant after 72 hrs by MTT assay. The format is functional, cell-based. In a few lines: as §1
Data set [9] in a line: Antiproliferative activity against human 1205 Lu cells harboring BRAF V600E mutant after 24 hrs by MTT assay. The format is functional, cell-based. The method, boiled down: as §1
Data set [10] has as its system CHL-1. Nature of the data set: Antiproliferative activity against human CHL-1 cells harboring wild type BRAF after 24 hrs by MTT assay. The format is functional, cell-based. Conditions: CHL-1, 24 h. In a few lines:
as §1

The subject of data set [11] is CHL-1. Nature of the data set: Antiproliferative activity against human CHL-1 cells harboring wild type BRAF after 72 hrs by MTT assay. Particulars: CHL-1, 72 h. The format is functional, cell-based. The method, boiled down: as §1
The nature of data set [12]: Antiproliferative activity against human 1205 Lu cells harboring BRAF V600E mutant after 48 hrs by MTT assay. It is filed as functional, cell-based. The method, boiled down: as §1
The target of data set [13] is DNA topoisomerase 2-alpha (Homo sapiens) (UniProt P11388). Nature of the data set: Inhibition of human DNA topoisomerase 2alpha assessed as decrease in relaxation of supercoiled pBR322 DNA at 0.5 to 5 uM after 1 hr by ethidium bromide staining-based agarose gel electrophoresis. In a few lines: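 Kit-based relaxation assay: supercoiled plasmid DNA with 4 units of human Topo-IIα in assay buffer plus test agent or DMSO at 37 °C (1 h in legend, 30 min in methods). Stopped with 10% SDS, then proteinase K 15 min at 37 °C. Run on 1% agarose 1-2 h, ethidium bromide 2 h, destain 15 min in TAE, UV imaging.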
Chain of DNA topoisomerase 2-alpha (Homo sapiens) (P11388 whole entry): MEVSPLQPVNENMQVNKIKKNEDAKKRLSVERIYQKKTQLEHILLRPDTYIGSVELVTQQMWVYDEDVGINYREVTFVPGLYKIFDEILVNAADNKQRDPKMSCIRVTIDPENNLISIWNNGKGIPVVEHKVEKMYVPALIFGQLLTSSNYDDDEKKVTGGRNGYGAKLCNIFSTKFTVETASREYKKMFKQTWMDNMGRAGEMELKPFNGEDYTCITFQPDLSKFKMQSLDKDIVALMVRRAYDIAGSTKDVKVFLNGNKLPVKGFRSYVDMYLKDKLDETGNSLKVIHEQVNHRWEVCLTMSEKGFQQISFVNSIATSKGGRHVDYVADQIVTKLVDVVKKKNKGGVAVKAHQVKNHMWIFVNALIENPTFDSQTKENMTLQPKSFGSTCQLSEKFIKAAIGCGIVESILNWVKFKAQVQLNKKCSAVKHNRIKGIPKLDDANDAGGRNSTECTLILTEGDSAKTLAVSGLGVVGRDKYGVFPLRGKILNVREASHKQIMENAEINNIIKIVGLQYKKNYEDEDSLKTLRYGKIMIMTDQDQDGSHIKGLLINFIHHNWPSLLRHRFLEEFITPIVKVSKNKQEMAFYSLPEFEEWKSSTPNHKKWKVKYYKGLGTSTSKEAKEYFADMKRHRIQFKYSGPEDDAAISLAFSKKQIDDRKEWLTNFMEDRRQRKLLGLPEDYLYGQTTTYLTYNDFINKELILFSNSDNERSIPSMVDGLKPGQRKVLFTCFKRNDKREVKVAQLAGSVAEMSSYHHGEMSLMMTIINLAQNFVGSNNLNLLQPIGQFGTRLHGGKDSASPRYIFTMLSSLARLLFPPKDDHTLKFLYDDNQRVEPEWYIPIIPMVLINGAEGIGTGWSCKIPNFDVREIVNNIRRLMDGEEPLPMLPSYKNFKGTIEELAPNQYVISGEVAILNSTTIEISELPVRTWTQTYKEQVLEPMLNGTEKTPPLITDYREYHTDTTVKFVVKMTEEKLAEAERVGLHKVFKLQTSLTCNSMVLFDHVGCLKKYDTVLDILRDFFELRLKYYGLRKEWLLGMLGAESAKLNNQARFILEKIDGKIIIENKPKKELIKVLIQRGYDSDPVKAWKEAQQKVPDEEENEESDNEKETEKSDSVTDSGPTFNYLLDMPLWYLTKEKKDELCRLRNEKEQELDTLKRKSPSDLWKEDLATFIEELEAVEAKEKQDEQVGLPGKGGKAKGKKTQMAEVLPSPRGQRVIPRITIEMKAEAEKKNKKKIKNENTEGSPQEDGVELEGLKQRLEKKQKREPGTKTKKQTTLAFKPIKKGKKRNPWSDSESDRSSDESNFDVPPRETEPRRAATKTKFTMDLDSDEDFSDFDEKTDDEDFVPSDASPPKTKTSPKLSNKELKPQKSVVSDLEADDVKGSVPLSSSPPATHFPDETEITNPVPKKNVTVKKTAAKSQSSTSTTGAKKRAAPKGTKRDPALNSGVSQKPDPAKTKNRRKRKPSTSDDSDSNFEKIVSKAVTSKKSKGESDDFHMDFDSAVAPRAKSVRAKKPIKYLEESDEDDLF

For data set [14], the system named is NHDF. The experiment in a line: Cytotoxicity against human NHDF cells assessed as reduction in cell viability at 5 uM after 48 hrs by MTT assay. It is filed as cell-based. In a few lines:
(§2)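 nHDF normal fibroblasts grown in serum-free fibroblast basal medium with growth kit and pen/strep/amphotericin B. Treated 48 h at set concentrations, with viability read by MTT assay.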

The subject of data set [15] is NHDF. The experiment in a line: Cytotoxicity against human NHDF cells assessed as reduction in cell viability at 2.5 uM after 48 hrs by MTT assay. It is filed as cell-based. The method, boiled down: as §2

SMILES strings stand for the structures. Activity calls are given as the source filed them. The rule behind the calls is not given here.

As a reminder, the IC50 is the concentration that inhibits the measured activity by half. A lower IC50 goes with higher potency. With `O=C1c2cccc3cccc(c23)C(=O)N1CCN=C=[Se]`, the IC50 in [1] was determined as 9.7 µM; in the data set on UACC-903 [2], 5.9 µM; in data set [3] it was 7.8 µM; in data set [4], 8 µM; with UACC-903 [5], 5.5 µM; with CHL-1 [6], 6.8 µM. The IC50 in the data set on UACC-903 [7] was determined as 6.3 µM; in data set [8], 9.4 µM; in [9] it was 11 µM; in the data set on CHL-1 [10], 6.3 µM; in the data set with CHL-1 [11], 7.6 µM; in [12], 10.7 µM.

As for `N=C(N)[Se]CCN1C(=O)c2cccc3cccc(c23)C1=O`, the half-maximal inhibitory concentration (IC50) in data set [1] was more than 50 µM; with UACC-903 [2], 12.1 µM; in [3], 17.9 µM; in data set [4], 28.7 µM; in the data set with UACC-903 [5] it was 12.8 µM; with CHL-1 [6], 5.2 µM. In addition, the IC50 is 46.8 µM with UACC-903 [7]; 8.2 µM in data set [8]; 46.8 µM in data set [9]; 17.9 µM in the data set on CHL-1 [10]; 5.1 µM with CHL-1 [11]; 11.5 µM in data set [12].

Turning to `COc1cc([C@@H]2c3cc4c(cc3[C@@H](O[C@@H]3O[C@@H]5CO[C@@H](C)O[C@H]5[C@H](O)[C@H]3O)[C@H]3COC(=O)[C@H]23)OCO4)cc(OC)c1O`, the inhibition entry in data set [13] is “Active”.

On to `N=C(N)[Se]CCN1C(=O)c2cccc3cc([N+](=O)[O-])cc(c23)C1=O`, for which the IC50 in data set [1] is more than 50 µM; in the data set with UACC-903 [2], 14 µM; in data set [3], more than 50 µM; in data set [4], 25.8 µM; in the data set with UACC-903 [5], 18.1 µM; with CHL-1 [6] it was 8.5 µM. Moreover, the 50% inhibitory concentration (IC50) in the data set with UACC-903 [7] is more than 50 µM; in data set [8] it was 39.6 µM; in [9] it was more than 50 µM; in the data set on CHL-1 [10] it was more than 50 µM; in the data set with CHL-1 [11], 13.5 µM; in data set [12] it was more than 50 µM.

For `CN(C)CCN1C(=O)c2cccc3cc([N+](=O)[O-])cc(c23)C1=O` [MITONAFIDE], the half-maximal inhibitory concentration (IC50) in data set [1] was 3.8 µM; in the data set with UACC-903 [2], 0.5 µM; in [3] it was 1.5 µM; in [4], 1.3 µM; in the data set on UACC-903 [5], 0.8 µM; with CHL-1 [6], 0.9 µM. The IC50 in the data set on UACC-903 [7] is 11.4 µM; in data set [8], 0.6 µM; in [9], 11.1 µM; with CHL-1 [10], 2.8 µM; in the data set with CHL-1 [11], 0.5 µM; in [12] it was 0.9 µM. Also, in [13], the inhibition entry was “Active”. In addition, the Activity in the data set on NHDF [14] and in the data set on NHDF [15] was less than 20% each time.

Turning to `O=C1c2cccc3cc([N+](=O)[O-])cc(c23)C(=O)N1CCN=C=[Se]`, the IC50 in [1] was determined as 24.8 µM; with UACC-903 [2] it was 15.9 µM; in data set [3] it was 21 µM; in data set [4], 24 µM; with UACC-903 [5], 14.4 µM; in the data set with CHL-1 [6] it was 12.6 µM. Besides, the IC50 was found to be 21.6 µM in the data set with UACC-903 [7]; 20.3 µM in [8]; 21.6 µM in data set [9]; 15.3 µM with CHL-1 [10]; 11 µM with CHL-1 [11]; 19.9 µM in data set [12].

Regarding `CCCS(=O)(=O)Nc1ccc(F)c(C(=O)c2c[nH]c3ncc(-c4ccc(Cl)cc4)cc23)c1F` [VEMURAFENIB], the IC50 is more than 50 µM in data set [1]; 2.7 µM in the data set on UACC-903 [2]; 2.05 µM in data set [3]; 0.5 µM in data set [4]; 12.3 µM in the data set on UACC-903 [5]; 20 µM with CHL-1 [6]. For the same compound, the IC50 with UACC-903 [7] was more than 50 µM; in [8], 2 µM; in data set [9] it was more than 50 µM; in the data set with CHL-1 [10], more than 50 µM; with CHL-1 [11] it was 12.7 µM; in [12], 7.6 µM.

As for `O=C1c2cccc3cccc(c23)C(=O)N1CCCCN=C=[Se]`, the 50% inhibitory concentration (IC50) worked out at 19.4 µM in data set [1]; 12 µM in the data set on UACC-903 [2]; 21 µM in data set [3]; 28.4 µM in data set [4]; 9.2 µM in the data set on UACC-903 [5]; 8 µM with CHL-1 [6]. Also, the IC50 with UACC-903 [7] was determined as 13.1 µM; in [8] it was 15.4 µM; in data set [9], 13.1 µM; with CHL-1 [10] it was 9.7 µM; with CHL-1 [11], 8.9 µM; in data set [12] it was 15.9 µM.

(Values after ChEMBL document CHEMBL4033667, “Design, synthesis, and identification of a novel napthalamide-isoselenocyanate compound NISC-6 as a dual Topoisomerase-IIα and Akt pathway inhibitor, and evaluation of its anti-melanoma activity” (Eur J Med Chem, 2017).)
